NS3 helicase inh: inhibitors of Hepatitis C virus NS3 helicase | NS3 helicase DNA unwinding, Cy5 molecular beacon fluorescence | inhibition, % at 10.9 µM | 290,000 tested, 0.56% active;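 active = inhibition above the mean of all tested compounds plus 3 SD, set per campaign, cut at about 35% in these data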;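 also: 0% = DMSO wells and 100% = thioflavine S control wells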
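Assay system: hepatitis C virus NS3 helicase domain fragment enzyme. Also added: annealed dual-labelled DNA beacon duplex, ATP-started. Timing: 1 h reaction at 25 °C, ATP-initiated. Technique: Cy5 fluorescence at 0 and 60 min, beacon hairpin quenching. Evaluation: % inhibition of unwinding. Replication: one well per compound.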
VIM-2 inh: blocks Pseudomonas aeruginosa VIM-2 metallo-beta-lactamase. purified VIM-2, nitrocefin hydrolysis, epi-absorbance fluorescence. inhibition, % at 5.6 µM. 290,000 tested, 0.89% active;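 active = inhibition above the mean of all tested compounds plus 3 SD, cutoff set per screening run, cut at about 7.5% in these data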;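 also: red hydrolysis product quenches plate fluorescence so inhibitors raise well fluorescence; 0% = enzyme with DMSO and 100% = DMSO without enzyme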
DNA FID counter: fluorescent intercalator displacement, NS3 helicase counter-screen | AID 1845 | 290,000 tested, 0.17% active | inhibition, % at 7.9 µM | DNA fluorescent intercalator displacement, fluorescence; in the data active = inhibition above about 37%;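 also: 0% = vehicle and 100% = reference compound; higher means more ethidium bromide displaced from hairpin DNA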
SUMO HTRF inh: blocks human SUMOylation mediated by UBC9; P63279; HTRF SUMOylation assay, SAE1/SAE2 + UBC9, in vitro; inhibition, % at 35 µM; 290,000 tested, 0.36% active; in the data active = inhibition above about 50%, passing the limit was not always enough
Target sequence (P63279 whole entry, looked up): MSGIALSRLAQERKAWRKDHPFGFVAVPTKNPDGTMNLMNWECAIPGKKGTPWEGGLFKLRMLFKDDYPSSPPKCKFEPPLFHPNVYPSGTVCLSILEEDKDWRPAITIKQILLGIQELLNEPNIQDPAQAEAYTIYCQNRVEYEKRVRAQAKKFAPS
IMP-1 inh: inhibitors of Pseudomonas aeruginosa IMP-1 metallo-beta-lactamase. purified IMP-1, nitrocefin hydrolysis, epi-absorbance fluorescence. inhibition, % at 5.6 µM. 290,000 tested, 0.45% active. AID 1556;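 active = inhibition above the mean plus 3 SD of all compounds in the same screening run, cut at about 4.5% in these data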;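 also: 0% = IMP-1 with DMSO and 100% = DMSO wells lacking enzyme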
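System: purified recombinant IMP-1 beta-lactamase. Medium: Zinc- and detergent-supplemented HEPES buffer, pH 7.1. Compound: one 5.6 µM dose […]. Schedule: 15 min preincubation plus 25 min reaction at 25 °C. Technique: Epi-absorbance fluorescence, 480 nm excitation, 530 nm emission.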
* marks the source's active call; other numbers are inactive results; . = no result shown. The list is not random: actives were taken first. Their share in the collection is about 2.1%.

SMILES	NS3 helicase inh	VIM-2 inh	DNA FID counter	SUMO HTRF inh	IMP-1 inh
O=C(C1=NN[C@@H]2C(=O)N(c3cccc(C(F)(F)F)c3)C(=O)[C@H]12)C(c1ccccc1)c1ccccc1	-6	-2	-12	-11	-3
O=C(Cn1c(=O)oc2cc(S(=O)(=O)N3CCCC3)ccc21)NC1CCCCC1	-13	-3	-16	15	-2
O=C(Cc1ccc(Br)cc1)Nc1ccccc1Cl	1	-2	-3	13	-1
O=C(NCCCn1ccnc1)C(=O)NCC1OCCN1S(=O)(=O)c1ccc(F)cc1 (stereo not given)	0	-2	1	-8	10*
Cc1ccc(C(=O)N/C(=C\c2ccc(-c3cccc([N+](=O)[O-])c3)o2)C(=O)NCCCN(C)C)cc1	-57	-2	31	-3	-5
CCOc1c(Cl)cc(C(=O)Nc2ccccc2-c2ccccc2)cc1Cl	2	-2	3	-14	-1
O=C(NCCNCCO)c1c(O)c2cccc3c2n(c1=O)CCC3	8	10.0*	14	21	-2
O=C1c2ccccc2C(=O)N1c1ccc(Br)c2cccnc12	1	3	-5	-3	0
CC1CCN(C2=C(NS(=O)(=O)c3ccc(Br)cc3)C(=O)c3ccccc3C2=O)CC1	5	6	-8	68	1
Cc1cc(=O)n2nc(N3CCCC(C(=O)NC4CCC(C)CC4)C3)sc2n1 (stereo not given)	-2	0	-34	-9	-1
c1ccc(N2CCN(c3ncnc4c3oc3ccccc34)CC2)cc1	-4	-1	-7	-5	-1
O=C(NCc1ncc(C(F)(F)F)cc1Cl)Nc1ccccc1	-7	-1	-3	5	-1
CCOC(=O)C(CC)Sc1nnc2c3cc(C)ccc3n(C)c2n1 (stereo not given)	-13	9.4*	-15	13	0
Cc1c(O)c(CN2CCCC2)cc2c3c(c(=O)oc12)CCC3	10	9.6*	-7	42	-3
Fc1ccc(-c2csc(Nc3ccccn3)n2)cc1	-8	-3	0	6	-5
O=C(O)c1cc2cccc(S(=O)(=O)N3CCOCC3)c2cc1O	16	2	-7	52*	1
N#Cc1c(-c2ccncc2)c2c([nH]c1=S)CCCC2	5	-2	0	8	-5
OCCN1CCN(c2nc(-c3ccccc3)nc3c2oc2ccccc23)CC1	-58	4	43*	4	-1
Cc1ccc(S(=O)(=O)N(CC(=O)N/N=C/c2ccccc2C(=O)O)c2cc(Cl)cc(Cl)c2)cc1	28	1	-28	6	-1
COC(=O)c1cc(OC)c(OC)cc1N=CC1=C(O)CC(C)(C)CC1=O	-6	1	-11	14	5.1*
N=c1c(C(=O)NCC2CCCO2)cc2c(=O)n3ccccc3nc2n1C1CCCC1 (stereo not given)	3	1	-5	7	-1
CC1CCCN(C2=C(NS(=O)(=O)c3ccc(Br)cc3)C(=O)c3ccccc3C2=O)C1 (stereo not given)	1	11*	-6	55	1
Cc1cc(Nc2ccc3c(c2)OCCO3)n2nc(C)nc2n1	-4	14*	-5	1	-3
COc1cc2c(cc1NC(=S)NC(=O)/C=C/c1ccco1)oc1ccccc12	1	-1	0	52*	-2
COc1cc2c(cc1NC(=S)NC(=O)/C=C/c1ccc(OC)c(OC)c1)oc1ccccc12	1	1	1	-16	1
O=C(CC12CC3CC(CC(C3)C1)C2)NC(=S)N1CCCCC1	2	-3	-5	10	-3
COc1ccccc1CN1CC(C(=O)NCc2cc(F)cc(C(F)(F)F)c2)CCC1=O (stereo not given)	-4	-1	-44	.	-3
CS(=O)(=O)c1nc(S(=O)(=O)c2ccc(Cl)cc2)c(N2CCOCC2)s1	8	-2	-19	7	-3
CSc1ccc2nnc(-c3cccc(F)c3)n2n1	5	10.0*	-8	25	0
Cc1nc2c(c(=O)c3ccccc3n2C)c(=O)n1-c1ccc(F)cc1	5	8.0*	-10	16	-1

Compound activity deposited in PubChem by several laboratories.
